Cneo AK release = causes C. neoformans cell lysis. adenylate kinase release luminescence, 4 h; normalised: neutral wells 0, clomiphene wells 100. lysis activity, % at 15 µM. hit rate 0.2% among 360,000. AID 651654;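 active = mean lysis activity across replicates of at least 80%, whatever share of replicates individually reach that level; inactive = mean lysis activity below 80%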
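Signal: Adenylate kinase release luminescence | Assay system: Log-phase Cryptococcus neoformans yeast cells | Input: Cells at 5 × 10^6 per mL | Buffer or medium: Fresh YPD growth medium | Compound: Single dose | Schedule: Static 4 h at 37 °C with compound, 1 h detection | Controls: Clomiphene | Read-out: Luminescence rise reflecting yeast cell lysis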
MT1-MMP act inh = inhibitors of human MT1-MMP activation | GFP/RFP ratio change, % at 20 µM | HT1080 RFP-PRO-GFP cells, GFP/RFP ratio fluorescence, overnight; percent of plate control window, DMSO zero | AID 651647 | hit rate 0.061% among 360,000 | P50281;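 active = GFP/RFP ratio change of at least 30% with cell ATP level not reduced by more than half and red fluorescence within 50% of control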
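Assay system: HT1080 RFP-PRO-GFP cells. Benchmarks: DMSO vehicle wells and RFP-L50D-GFP reporter cell wells. Times: overnight cell settling, then overnight compound exposure, 37 °C, 5% CO2. Compound: 20 µM single dose, 1% DMSO. Read-out basis: GFP/RFP fluorescence ratio.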
iPSC survival up = increases survival of single human iPS cells | hiPSC single-cell survival, ATPlite luminescence; 100% = ROCK inhibitor wells, 0% = DMSO | survival enhancement, % at 20 µM | hit rate 0.044% among 360,000 | AID 602274; in the data active = survival enhancement above about 18%;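 also: cells exposed to compounds for 16 hours before the ATP read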
Ecoli rRNA inh = inhibitors of bacterial rRNA selective over humanized ribosomes | hit rate 1.6% among 350,000 | GFP signal change (wild-type ribosome), % (no concentration beside the values) | AID 720706 | E. coli WT GFP vs humanized-ribosome RFP mutants, fluorescence, 24 h; hits give low values; DMSO median 0, no signal -100;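 active = significant combined selectivity score with lowered wild-type GFP, culture density cut under 30%, mutant RFP and density less affected; inactive = any of these conditions unmet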
SKN-1 inh = blocks SKN-1 activity in C. elegans; C. elegans VP596 Pgst-4::GFP/RFP ratio, acrylamide-induced, 24 h; inhibition, % at 21.8 µM; hit rate 0.49% among 360,000; AID 624304;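 active = interference check ratio from 0.5 to 1.5 plus GFP to RFP signal ratio inhibition reaching or exceeding a fixed threshold, cut at about 30% in these data, passing the limit was not always enough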
DAGLB inhibitor = diacylglycerol lipase beta (human) inhibition | HEK293T DAGLB membrane lysate, EnzChek fluorogenic substrate | AID 504411 | hit rate 0.059% among 340,000 | inhibition, % at 5.17 µM; in the data active = inhibition above about 34%
Target sequence (Q8NCG7 whole entry, looked up): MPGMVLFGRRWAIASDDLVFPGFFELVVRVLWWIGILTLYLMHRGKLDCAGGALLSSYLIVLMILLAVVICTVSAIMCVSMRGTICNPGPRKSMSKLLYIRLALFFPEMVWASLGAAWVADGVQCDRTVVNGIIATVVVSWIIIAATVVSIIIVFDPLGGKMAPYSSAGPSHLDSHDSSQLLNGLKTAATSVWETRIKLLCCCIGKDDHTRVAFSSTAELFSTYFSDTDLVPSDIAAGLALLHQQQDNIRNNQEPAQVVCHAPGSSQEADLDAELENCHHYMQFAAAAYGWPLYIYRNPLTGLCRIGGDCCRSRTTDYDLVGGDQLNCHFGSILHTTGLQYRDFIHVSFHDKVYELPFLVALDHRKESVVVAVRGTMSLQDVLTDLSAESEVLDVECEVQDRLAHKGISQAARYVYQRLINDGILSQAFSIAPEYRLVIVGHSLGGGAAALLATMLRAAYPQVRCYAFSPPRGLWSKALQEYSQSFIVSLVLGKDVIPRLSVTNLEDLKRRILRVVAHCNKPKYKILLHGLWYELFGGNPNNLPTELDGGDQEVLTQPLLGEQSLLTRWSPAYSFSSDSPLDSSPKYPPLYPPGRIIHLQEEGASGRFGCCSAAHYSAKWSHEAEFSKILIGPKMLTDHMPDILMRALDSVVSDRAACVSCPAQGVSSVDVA
Of the large screens only hits and unclear results are named; the others gave an inactive call. A selection: hits, their analogues and other compounds. The true share with any hit is near 1.8%.

CC(C)NC(=O)N(C)C[C@H]1Oc2c(NC(=O)C3CCCCC3)cccc2C(=O)N([C@@H](C)CO)C[C@@H]1C	none (no result: MT1-MMP act inh, iPSC survival up, SKN-1 inh, DAGLB inhibitor)
CCOc1cccc(NC(=O)/C(C#N)=C\c2cn(CC(=O)O)c3ccccc23)c1	none
CCN1C(=S)SC(=O)C1=C1C=C(C)OC(C)=C1	SKN-1 inh 44.0 (no result: Ecoli rRNA inh)
COc1ccc(C#Cc2cnc3c(c2)C(=O)N([C@@H](C)CO)C[C@H](C)[C@@H](CN(C)C(=O)CC2CC2)O3)cc1	Cneo AK release 88.2 (no result: MT1-MMP act inh, iPSC survival up, SKN-1 inh, DAGLB inhibitor)
Cc1noc(C)c1S(=O)(=O)N(C)C[C@@H]1OCCCC[C@H](C)Oc2ccc(NS(=O)(=O)c3ccccc3)cc2C(=O)N([C@@H](C)CO)C[C@H]1C	none (no result: MT1-MMP act inh, iPSC survival up, SKN-1 inh, DAGLB inhibitor)
Cc1noc(C)c1NC(=O)N(C)C[C@@H]1OCCCC[C@H](C)Oc2ccc(NC(=O)Nc3ccc4c(c3)OCO4)cc2C(=O)N([C@@H](C)CO)C[C@H]1C	none (no result: MT1-MMP act inh, iPSC survival up, SKN-1 inh, DAGLB inhibitor)
C[C@@H](O)C#Cc1ccc2c(c1)O[C@@H](CN(C)C(=O)c1ccccc1)[C@@H](C)CN([C@@H](C)CO)S2(=O)=O	none (no result: MT1-MMP act inh, iPSC survival up, SKN-1 inh, DAGLB inhibitor)
COc1ccc(Cc2c(-c3ccco3)nc3ccc(Br)cn23)c(C)c1	none (no result: DAGLB inhibitor)
O=C(NC(=S)N1CCOCC1)c1cn(-c2ccccc2)nc1-c1ccccc1	Ecoli rRNA inh -19.0
CC1CCc2sc3ncn4nc(C(=O)NCc5ccco5)nc4c3c2C1 (stereo not drawn)	none (no result: Ecoli rRNA inh)
Fc1ccc(-c2nc3ccc(Br)cn3c2Cc2ccccc2C(F)(F)F)cc1	SKN-1 inh 50.9 (no result: DAGLB inhibitor)
Cc1noc(C)c1NC(=O)N[C@@H]1C=C[C@H](CC(=O)Nc2ccccc2)O[C@H]1CO	none (no result: MT1-MMP act inh, iPSC survival up, SKN-1 inh, DAGLB inhibitor)
O=C(Nc1ccc2c(c1)CCC2)c1cccc(OC(F)F)c1	Ecoli rRNA inh -24.1 (no result: DAGLB inhibitor)
Cc1ccccc1/C=N/Nc1nc2ccccc2[nH]1	none (no result: Cneo AK release)
C=CCNC(=O)N1c2ccccc2Sc2ccccc21	Ecoli rRNA inh -23.9
N#Cc1ccc(C(=O)N2CCC3CC2c2cc(N4CCCCC4)ccc23)cc1 (stereo not drawn)	Ecoli rRNA inh -32.6
COc1cccc(NC(=O)CNC(=O)c2ccccc2)c1	none (no result: Ecoli rRNA inh)
C[C@@H]1CN([C@@H](C)CO)C(=O)c2cc(NC(=O)Nc3cccc4ccccc34)ccc2O[C@@H]1CN(C)S(=O)(=O)c1cn(C)cn1	none (no result: MT1-MMP act inh, iPSC survival up, SKN-1 inh, DAGLB inhibitor)
Clc1ccccc1-c1ncc(-c2ccccc2)o1	SKN-1 inh 41.8
Cc1[nH]c2ccccc2c1/C=N/Nc1nc2ccccc2[nH]1	Ecoli rRNA inh -47.0 (no result: DAGLB inhibitor)
CC(C)c1ccccc1NS(=O)(=O)N(C)C	none (no result: Cneo AK release)
CN(c1ccccc1)S(=O)(=O)c1ccc(C(=O)NCc2ccc(F)cc2)cc1	none
O=C(C[C@@H]1CC[C@@H](NC(=O)NC2CCCCC2)[C@@H](CO)O1)NCc1ccc(Cl)cc1	none (no result: MT1-MMP act inh, iPSC survival up, SKN-1 inh, DAGLB inhibitor)
C[C@@H]1CN([C@@H](C)CO)C(=O)c2cc(NC(=O)Cn3cnnn3)ccc2O[C@H]1CN(C)C(=O)Nc1ccccc1	none (no result: MT1-MMP act inh, iPSC survival up, SKN-1 inh, DAGLB inhibitor)
O=C(Nc1nccs1)c1ccc(-c2ccc(Cl)cc2)o1	SKN-1 inh 41
COc1ccc2c(c1OC)C(=O)OC2Nc1nc(-c2ccc(-c3ccccc3)cc2)cs1 (stereo not drawn)	SKN-1 inh 65 (no result: Ecoli rRNA inh)
O=C(c1ccc(Cl)cc1)N1CCN(c2cccc3[nH]ccc23)CC1	Ecoli rRNA inh -25.2 (no result: Cneo AK release)
CC(=O)Nc1ccc(S(=O)(=O)NCc2ccc(C)cc2)cc1	none (no result: Ecoli rRNA inh)
CC(C)CCNC(=O)c1onc(CSc2ccc(Cl)cc2)c1C(=O)NCCC(C)C	none
CN1C(C(=O)Nc2cccc(O)c2)=CC(c2cccs2)=NS1(=O)=O	none
COc1ccc(OC)c(-c2csc(NC(=O)Cc3ccc(OC)c(OC)c3)n2)c1	none
O=C(NCc1ccco1)C1CCN(C(=O)c2cc3sccc3n2Cc2ccc(F)cc2)CC1	Ecoli rRNA inh -28.6
COc1ccc(CC(=O)Nc2ncc([N+](=O)[O-])s2)cc1OC	Ecoli rRNA inh -49.5
COc1ccc(OC)c(-c2csc(NC(=O)Cc3ccccc3)n2)c1	none
CN(Cc1ccccc1)S(=O)(=O)c1ccc(S(=O)(=O)N(Cc2ccc(F)cc2)C2CCCC2)cc1	none (no result: Ecoli rRNA inh)
CC(=O)c1ccccc1NC(=O)COC(=O)CCCN1C(=O)c2cccc3cccc(c23)C1=O	iPSC survival up 31.6 (no result: Cneo AK release, Ecoli rRNA inh)
